These results are taken from ChEMBL document CHEMBL4602720, “Degradation versus Inhibition: Development of Proteolysis-Targeting Chimeras for Overcoming Statin-Induced Compensatory Upregulation of 3-Hydroxy-3-methylglutaryl Coenzyme A Reductase” (J Med Chem, 2020).

The target of data set [1] is T1, Protein cereblon/3-hydroxy-3-methylglutaryl-coenzyme A reductase (Homo sapiens) (UniProt P04035+Q96SW2). The data set can be described thus: Protac activity at CRBN/HMGCR in human Huh7 cells assessed as induction of HMGCR degradation at 0.01 to 1 uM after 16 hrs by Western blot analysis. Format: cell-based. To be noted: Huh-7. On the technique in general: A western blot detects proteins with antibodies after separation by electrophoresis.
T1 sequence (P04035 whole entry, looked up): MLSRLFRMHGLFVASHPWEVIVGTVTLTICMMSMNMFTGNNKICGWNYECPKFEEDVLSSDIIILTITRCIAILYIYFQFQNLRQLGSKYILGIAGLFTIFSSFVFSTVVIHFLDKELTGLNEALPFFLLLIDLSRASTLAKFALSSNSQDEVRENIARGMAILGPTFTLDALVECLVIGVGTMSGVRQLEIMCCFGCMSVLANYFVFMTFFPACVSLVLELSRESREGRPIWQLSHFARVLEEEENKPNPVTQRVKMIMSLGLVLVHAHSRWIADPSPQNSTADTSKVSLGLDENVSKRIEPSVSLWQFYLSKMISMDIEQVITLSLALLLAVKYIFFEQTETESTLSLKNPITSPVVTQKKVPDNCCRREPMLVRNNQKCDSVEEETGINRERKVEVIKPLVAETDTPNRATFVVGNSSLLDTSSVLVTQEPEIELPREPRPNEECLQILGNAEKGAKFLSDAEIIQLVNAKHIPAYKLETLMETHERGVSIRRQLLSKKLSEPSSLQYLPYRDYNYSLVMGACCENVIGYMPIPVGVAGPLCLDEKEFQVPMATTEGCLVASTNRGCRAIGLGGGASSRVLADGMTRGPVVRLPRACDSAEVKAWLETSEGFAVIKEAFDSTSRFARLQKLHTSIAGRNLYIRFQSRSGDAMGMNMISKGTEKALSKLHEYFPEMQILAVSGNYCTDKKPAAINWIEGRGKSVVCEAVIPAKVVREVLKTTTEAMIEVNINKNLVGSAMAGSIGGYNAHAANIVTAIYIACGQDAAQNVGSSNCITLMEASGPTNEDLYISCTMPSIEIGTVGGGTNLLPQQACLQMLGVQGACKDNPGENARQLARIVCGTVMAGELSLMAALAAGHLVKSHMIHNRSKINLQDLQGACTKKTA
T1 sequence (Q96SW2 whole entry, looked up): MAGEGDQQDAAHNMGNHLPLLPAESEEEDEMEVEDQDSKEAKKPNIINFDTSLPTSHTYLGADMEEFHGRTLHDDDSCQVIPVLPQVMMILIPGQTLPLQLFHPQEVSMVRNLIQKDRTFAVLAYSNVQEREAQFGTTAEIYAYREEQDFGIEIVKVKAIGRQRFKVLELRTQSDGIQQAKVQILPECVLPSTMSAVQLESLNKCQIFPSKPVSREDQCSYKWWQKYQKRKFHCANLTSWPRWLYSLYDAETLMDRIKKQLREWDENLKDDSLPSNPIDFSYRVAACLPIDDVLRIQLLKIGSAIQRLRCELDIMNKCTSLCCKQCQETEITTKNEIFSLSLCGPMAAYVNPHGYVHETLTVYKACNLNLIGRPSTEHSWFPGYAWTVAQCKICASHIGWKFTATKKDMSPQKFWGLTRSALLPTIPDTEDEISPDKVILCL

The target of data set [2] is T2, Protein cereblon/3-hydroxy-3-methylglutaryl-coenzyme A reductase (Cricetulus griseus) (UniProt P00347+G3H338). The data set can be described thus: Protac activity at CRBN/HMGCR in Insig-1/Insig-2 deficient Chinese hamster SRD15 cells assessed as increase in ubiquitination level of HMGCR at 1 uM incubated for 4 hrs in presence of MG132 by Western blot analysis. An outline of the steps: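 SRD15 cells given DMSO or 1 μM degrader together with 10 μM MG132 for 4 h. Lysates probed by immunoblot with P4D1 anti-ubiquitin antibody for high-molecular-weight HMGCR smears.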

For another data set, the system named is Huh-7. Nature of the data set: Effect on total neutral lipid in human HuH7 cells assessed change in lipid droplet count at 1 uM after 16 hrs by Oil Red O staining based method. To be noted: huh-7, 16 h. Format: ADME, cell-based. In a few lines:
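Huh7 cells on glass coverslips, treated, fixed in 4% paraformaldehyde in PBS 30 min at room temperature, stained 15 min with 0.5% (w/v) Oil Red O in propylene glycol, washed in water; lipid droplets examined relative to DMSO.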

The target of data set [3] is T2, Protein cereblon/3-hydroxy-3-methylglutaryl-coenzyme A reductase (Cricetulus griseus). The data set can be described thus: Protac activity at CRBN/HMGCR in Insig-1/Insig-2 deficient Chinese hamster SRD15 cells assessed as HMGCR level at 0.01 uM after 16 hrs by immunoblotting analysis (reference value: 1). In a few lines: (§1)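 Dose-response in SRD15 cells in Medium A with 5% FBS, 16 h treatment, DMSO final 0.1% or lower. RIPA lysates immunoblotted for HMGCR. HMGCR densitometry normalized to actin, with the DMSO group set to 1. Three repeats. DC50 is taken from a dose-response fit of the semi-quantitative blots, mean of 3 independent experiments.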
Target sequence in this assay (G3H338 1-445 partner): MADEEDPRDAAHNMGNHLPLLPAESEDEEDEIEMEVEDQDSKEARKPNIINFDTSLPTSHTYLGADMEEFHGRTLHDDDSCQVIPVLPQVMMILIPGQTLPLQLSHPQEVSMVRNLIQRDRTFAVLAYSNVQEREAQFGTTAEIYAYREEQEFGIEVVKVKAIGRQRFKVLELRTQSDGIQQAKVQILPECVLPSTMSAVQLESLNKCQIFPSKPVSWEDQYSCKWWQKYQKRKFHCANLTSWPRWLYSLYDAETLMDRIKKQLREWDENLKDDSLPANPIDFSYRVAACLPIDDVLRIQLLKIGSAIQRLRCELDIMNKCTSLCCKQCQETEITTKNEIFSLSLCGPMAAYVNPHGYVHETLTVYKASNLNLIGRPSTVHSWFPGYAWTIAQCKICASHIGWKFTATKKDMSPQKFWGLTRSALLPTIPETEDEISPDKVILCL
Target sequence in this assay (P00347 whole entry): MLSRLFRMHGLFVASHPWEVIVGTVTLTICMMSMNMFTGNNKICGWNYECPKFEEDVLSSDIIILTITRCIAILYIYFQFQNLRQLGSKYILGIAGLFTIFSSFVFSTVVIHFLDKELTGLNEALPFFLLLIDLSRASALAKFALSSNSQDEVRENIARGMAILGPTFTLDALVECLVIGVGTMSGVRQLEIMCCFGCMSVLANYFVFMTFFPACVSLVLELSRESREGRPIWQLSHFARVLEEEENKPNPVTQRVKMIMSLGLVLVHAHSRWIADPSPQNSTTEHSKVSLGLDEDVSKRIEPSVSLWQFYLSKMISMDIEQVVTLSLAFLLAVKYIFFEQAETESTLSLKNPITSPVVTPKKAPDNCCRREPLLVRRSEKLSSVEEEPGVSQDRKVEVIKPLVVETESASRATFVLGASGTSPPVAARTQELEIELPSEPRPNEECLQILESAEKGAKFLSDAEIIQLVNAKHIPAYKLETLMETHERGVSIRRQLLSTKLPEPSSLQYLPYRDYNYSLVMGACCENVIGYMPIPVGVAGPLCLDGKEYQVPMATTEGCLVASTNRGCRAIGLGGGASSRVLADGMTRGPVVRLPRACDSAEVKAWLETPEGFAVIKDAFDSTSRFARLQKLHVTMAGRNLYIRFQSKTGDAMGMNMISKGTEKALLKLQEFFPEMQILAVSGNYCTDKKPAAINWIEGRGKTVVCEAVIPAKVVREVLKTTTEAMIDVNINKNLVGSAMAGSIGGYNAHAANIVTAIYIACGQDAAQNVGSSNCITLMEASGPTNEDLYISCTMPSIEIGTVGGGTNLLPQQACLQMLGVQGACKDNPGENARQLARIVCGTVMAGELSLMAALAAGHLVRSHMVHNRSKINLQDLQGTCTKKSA

Data set [4] shares this target. Nature of the data set: Protac activity at CRBN/HMGCR in Insig-1/Insig-2 deficient Chinese hamster SRD15 cells assessed as induction of HMGCR degradation at 1 uM preincubated for 16 hrs followed by addition of proteasome inhibitor MG132 and further incubated for 3 hrs by Western blot analysis. An outline of the steps: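 SRD15 cells treated with 1 μM degrader for 16 h, then for 3 h with 10 μM MG132 or with MLN-4924 at the indicated concentrations. HMGCR by immunoblot.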

Data set [5] has the same target. Nature of the data set: Protac activity at CRBN/HMGCR in Insig-1/Insig-2 deficient Chinese hamster SRD15 cells assessed as HMGCR level at 1 uM after 16 hrs in presence of 0.1 uM pomalidomide by immunoblotting analysis (reference value: 1).
Target sequence in this assay (G3H338 1-445 partner): as the sequence (G3H338 1-445 partner) above
Target sequence in this assay (P00347 whole entry): as the sequence (P00347 whole entry) above
Data set [6] shares this target. Nature of the data set: Protac activity at CRBN/HMGCR in Insig-1/Insig-2 deficient Chinese hamster SRD15 cells assessed as HMGCR level at 3 uM after 16 hrs by immunoblotting analysis (reference value: 1). An outline of the steps:
as §1

The target is the same in data set [7]. The data set can be described thus: Protac activity at CRBN/HMGCR in Insig-1/Insig-2 deficient Chinese hamster SRD15 cells assessed as HMGCR level at 0.3 uM after 16 hrs by immunoblotting analysis (reference value: 1). In a few lines: as §1
Target sequence in this assay (G3H338 1-445 partner): as the sequence (G3H338 1-445 partner) above
Target sequence in this assay (P00347 whole entry): as the sequence (P00347 whole entry) above
For data set [8] the target is unchanged. Nature of the data set: Protac activity at CRBN/HMGCR in Insig-1/Insig-2 deficient Chinese hamster SRD15 cells assessed as HMGCR level at 1 uM after 16 hrs in presence of 10 uM pomalidomide by immunoblotting analysis (reference value: 1).
Target sequence in this assay (G3H338 1-445 partner): as the sequence (G3H338 1-445 partner) above
Target sequence in this assay (P00347 whole entry): as the sequence (P00347 whole entry) above
In data set [9] the target is T3, Sterol regulatory element-binding protein 2 (Mus musculus) (UniProt Q3U1N2).
T3 sequence (whole entry): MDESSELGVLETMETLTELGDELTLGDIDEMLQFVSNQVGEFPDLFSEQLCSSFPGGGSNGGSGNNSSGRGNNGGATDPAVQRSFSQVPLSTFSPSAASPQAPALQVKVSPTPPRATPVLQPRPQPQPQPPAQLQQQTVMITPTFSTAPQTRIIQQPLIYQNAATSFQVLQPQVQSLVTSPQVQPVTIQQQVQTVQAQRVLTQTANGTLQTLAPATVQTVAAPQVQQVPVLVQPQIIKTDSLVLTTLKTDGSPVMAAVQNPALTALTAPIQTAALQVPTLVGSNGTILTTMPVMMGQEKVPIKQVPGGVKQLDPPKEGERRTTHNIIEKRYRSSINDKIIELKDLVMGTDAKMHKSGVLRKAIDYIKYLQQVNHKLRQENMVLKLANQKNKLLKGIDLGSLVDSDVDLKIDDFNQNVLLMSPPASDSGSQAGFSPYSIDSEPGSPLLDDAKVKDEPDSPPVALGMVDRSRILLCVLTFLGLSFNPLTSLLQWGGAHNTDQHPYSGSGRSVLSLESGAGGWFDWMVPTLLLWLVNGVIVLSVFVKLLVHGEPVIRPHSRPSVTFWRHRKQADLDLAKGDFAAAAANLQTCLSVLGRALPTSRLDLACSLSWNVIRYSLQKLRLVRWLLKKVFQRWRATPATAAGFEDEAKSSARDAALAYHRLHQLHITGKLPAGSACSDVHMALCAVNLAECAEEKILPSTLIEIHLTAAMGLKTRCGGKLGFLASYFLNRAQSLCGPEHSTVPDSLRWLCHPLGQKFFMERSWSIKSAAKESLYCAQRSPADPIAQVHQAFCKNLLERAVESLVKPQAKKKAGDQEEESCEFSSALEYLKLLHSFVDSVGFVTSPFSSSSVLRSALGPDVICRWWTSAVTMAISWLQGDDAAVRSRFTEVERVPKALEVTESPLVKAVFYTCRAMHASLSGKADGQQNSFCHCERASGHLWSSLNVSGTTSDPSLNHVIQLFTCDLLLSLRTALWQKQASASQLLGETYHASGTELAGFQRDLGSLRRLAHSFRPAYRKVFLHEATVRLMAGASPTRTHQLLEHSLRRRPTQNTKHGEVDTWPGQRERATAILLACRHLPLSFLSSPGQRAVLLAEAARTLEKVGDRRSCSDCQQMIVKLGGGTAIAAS
Nature of the data set: Activation of SREBP2 pathway in mouse primary hepatocytes assessed as increase in HMGCR mRNA expression at 0.3 to 1 uM afer 16 hrs by quantitative real-time PCR analysis. Format: cell-based.

Data set [10] deals with T2, Protein cereblon/3-hydroxy-3-methylglutaryl-coenzyme A reductase (Cricetulus griseus). Nature of the data set: Protac activity at CRBN/HMGCR in Insig-1/Insig-2 deficient Chinese hamster SRD15 cells assessed as HMGCR level at 1 uM after 16 hrs by immunoblotting analysis relative to control. An outline of the steps: as §1
Target sequence in this assay (G3H338 1-445 partner): as the sequence (G3H338 1-445 partner) above
Target sequence in this assay (P00347 whole entry): as the sequence (P00347 whole entry) above
Data set [11] addresses T1, Protein cereblon/3-hydroxy-3-methylglutaryl-coenzyme A reductase (Homo sapiens). The data set can be described thus: Protac activity at human Flag-tagged CRBN/Myc-tagged HMGCR expressed in HEK293T cells assessed as induction of HMGCR immunoprecipitation 1 uM preincubated for 16 hrs followed by pomalidomide addition addition and measured after 5 hrs by Western blot analysis. Type of data set: cell-based. To be noted: HEK-293T.

For data set [12], the target named is T2, Protein cereblon/3-hydroxy-3-methylglutaryl-coenzyme A reductase (Cricetulus griseus). Nature of the data set: Protac activity at CRBN/HMGCR in Insig-1/Insig-2 deficient Chinese hamster SRD15 cells assessed as HMGCR level at 1 uM after 16 hrs in presence of 0.3 uM atorvastatin by immunoblotting analysis (reference value: 1).
Target sequence in this assay (G3H338 1-445 partner): as the sequence (G3H338 1-445 partner) above
Target sequence in this assay (P00347 whole entry): as the sequence (P00347 whole entry) above
For data set [13] the target is unchanged. The data set can be described thus: Protac activity at CRBN/HMGCR in Insig-1/Insig-2 deficient Chinese hamster SRD15 cells assessed as induction of HMGCR degradation at 1 uM after 16 hrs by immunoblotting analysis relative to control. In a few lines:
as §1

Each structure is given as a SMILES string. Activity calls are given as the source filed them. No cut-off for these calls is given here.

With `CC(C)c1c(C(=O)Nc2ccccc2)c(-c2cccc(OCCCc3cn(CCOCCOCCOCCOCCNc4cccc5c4C(=O)N(C4CCC(=O)NC4=O)C5=O)nn3)c2)c(-c2ccc(F)cc2)n1CC[C@@H](O)C[C@@H](O)CC(=O)O` (some centres undefined), the result in data set [1], in [2] and in data set [9] was Active. The Activity entry in the data set with Huh-7 was “Non-Toxic”; in data set [10], 50%; in data set [13], 70%. Moreover, the fold change (FC) in data set [3] came out at 0.8; in [5], 0.4; in data set [6] it was 0.3; in [7], 0.4; in data set [8], 1; in data set [12], 1. Further, the result in [4] and in data set [11] was inactive.
